How the values were obtained:
Mus musculus [1] = assay: Antinociceptive activity in Swiss mouse assessed as inhibition of acetic acid-induced writhing response at 100 mg/kg, po dose administered 1 hr before acetic acid challenge measured for 30 mins; type: functional
Procedure, shortened: (§1)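 Swiss mice (25–35 g, either sex), fasted overnight, received compound orally in 0.5% methylcellulose or vehicle, with 8–10 per group. Testing started at 100 mg/kg with successive twofold dose reductions. Writhes were counted for 30 min after acetic acid injection. Percent inhibition of the writhing response was calculated versus vehicle controls (Student's t-test).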

Mus musculus [2] = assay: Antinociceptive activity in Swiss mouse assessed as inhibition of acetic acid-induced writhing response at 50 mg/kg, po dose administered 1 hr before acetic acid challenge measured for 30 mins; type: functional; procedure, shortened: as §1
Mus musculus [3] = assay: Antinociceptive activity in Swiss mouse assessed as inhibition of acetic acid-induced writhing response at 25 mg/kg, po dose administered 1 hr before acetic acid challenge measured for 30 mins; type: functional; procedure, shortened: as §1
Rattus norvegicus [4] = assay: Antiinflammatory activity against carrageenan-induced paw edema in Wistar rat at 100 mg/kg, po dose administered 1 hr before carrageenan challenge assessed after 3 hrs; type: functional
Procedure, shortened: (§2)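 Wistar rats (250–300 g, either sex), fasted overnight, dosed by oral gavage with the compound suspended in 0.5% methylcellulose. Controls received vehicle alone, with 8–10 animals per group. Dosing started at 100 mg/kg and was halved stepwise. Carrageenan (1%, 0.1 mL) was injected subplantar 1 h post-dose. Paw volume was measured by plethysmometer immediately and at 3 h, and % inhibition of swelling was calculated versus controls (Student's t-test).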

Rattus norvegicus [5] = assay: Antiinflammatory activity against carrageenan-induced paw edema in Wistar rat at 50 mg/kg, po dose administered 1 hr before carrageenan challenge assessed after 3 hrs; type: functional; procedure, shortened: as §2
Rattus norvegicus [6] = assay: Antiinflammatory activity against carrageenan-induced paw edema in Wistar rat at 25 mg/kg, po dose administered 1 hr before carrageenan challenge assessed after 3 hrs; type: functional; procedure, shortened: as §2
Rattus norvegicus [7] = assay: Antiinflammatory activity against carrageenan-induced paw edema in Wistar rat at 12.5 mg/kg, po dose administered 1 hr before carrageenan challenge assessed after 3 hrs; type: functional; procedure, shortened: as §2
Mus musculus [8] = assay: Sedative activity in Swiss mouse assessed as inhibition of spontaneous locomotor activity at 100 mg/kg, po dose measured for every 5 mins during 60 to 90 mins; type: organism-based; design: dose 100 mg/kg, route oral
Procedure, shortened: (§3)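 Fasted Swiss mice (25–35 g, either sex) were given compound orally in 0.5% methylcellulose or vehicle. Each mouse was placed alone in a photobeam-type activity cage, with counts recorded every 5 min for 90 min. Pulses from the final 30 min were scored, with testing run 9:00–13:00. Percent inhibition was calculated versus controls (Student's t-test).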

Mus musculus [9] = assay: Antinociceptive activity in Swiss mouse assessed as inhibition of acetic acid-induced writhing response at 200 mg/kg, po dose administered 1 hr before acetic acid challenge measured for 30 mins; type: functional
Rattus norvegicus [10] = assay: Antiinflammatory activity against carrageenan-induced paw edema in Wistar rat at 200 mg/kg, po dose administered 1 hr before carrageenan challenge assessed after 3 hrs; type: functional
Rattus norvegicus [11] = assay: Antiinflammatory activity against carrageenan-induced paw edema in Wistar rat at 6.25 mg/kg, po dose administered 1 hr before carrageenan challenge assessed after 3 hrs; type: functional; procedure, shortened: as §2
Rattus norvegicus [12] = assay: Antiinflammatory activity against carrageenan-induced paw edema in Wistar rat at 3.12 mg/kg, po dose administered 1 hr before carrageenan challenge assessed after 3 hrs; type: functional
Rattus norvegicus [13] = assay: Acute gastrolesivity in Wistar rat assessed as appearance of gastric lesions at 200 mg/kg, po after 5 hrs; type: toxicity, organism-based, Stomach; design: dose 200 mg/kg, route oral; details: in vivo
Procedure, shortened: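 Wistar rats (250–300 g, either sex), fasted overnight, given the compound orally at 200 mg kg-1 as a suspension in 0.5% methylcellulose by gavage (1 mL/100 g); 8 rats per compound. Stomachs were fixed in 2% formalin, opened along the greater curvature, and examined under a stereomicroscope by a blinded observer. The result is the number of rats with gastric damage over the number treated.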

Mus musculus [14] = assay: Antinociceptive activity in Swiss mouse assessed as inhibition of acetic acid-induced writhing response at 12.5 mg/kg, po dose administered 1 hr before acetic acid challenge measured for 30 mins; type: functional; procedure, shortened: as §1
Mus musculus [15] = assay: Sedative activity in Swiss mouse assessed as inhibition on spontaneous locomotor activity at 25 mg/kg, po measured for every 5 mins during 60 to 90 mins; type: functional, organism-based; design: dose 25 mg/kg, route oral; procedure, shortened: as §3
Mus musculus [16] = assay: Sedative activity in Swiss mouse assessed as inhibition on spontaneous locomotor activity at 12.5 mg/kg, po dose measured for every 5 mins during 60 to 90 mins; type: ADME, organism-based; design: dose 12.5 mg/kg, route oral; procedure, shortened: as §3

SMILES	inhibition in vivo at 100 mg/kg (Mus musculus [1]) [%]	inhibition in vivo at 50 mg/kg (Mus musculus [2]) [%]	inhibition in vivo at 25 mg/kg (Mus musculus [3]) [%]	inhibition in vivo at 100 mg/kg (Rattus norvegicus [4]) [%]	inhibition in vivo at 50 mg/kg (Rattus norvegicus [5]) [%]	inhibition in vivo at 25 mg/kg (Rattus norvegicus [6]) [%]	inhibition in vivo at 12.5 mg/kg (Rattus norvegicus [7]) [%]	inhibition at 100 mg/kg (Mus musculus [8]) [%]	inhibition in vivo at 200 mg/kg (Mus musculus [9]) [%]	inhibition in vivo at 200 mg/kg (Rattus norvegicus [10]) [%]	inhibition in vivo at 6.25 mg/kg (Rattus norvegicus [11]) [%]	inhibition in vivo at 3.12 mg/kg (Rattus norvegicus [12]) [%]	Activity (Rattus norvegicus [13])	inhibition in vivo at 12.5 mg/kg (Mus musculus [14]) [%]	inhibition at 25 mg/kg (Mus musculus [15]) [%]	inhibition at 12.5 mg/kg (Mus musculus [16]) [%]
CCNc1c(C(=O)N(CC)CC)c2nnc(C(C)C)n2c2ccccc12	91	43	12	42	43	24	6	39								
CCN(CC)C(=O)c1c(NCC(OC)OC)c2cccnc2n2c(C(C)C)nnc12	47	8		0				0								
CCNc1c(C(=O)N(CC)CC)c2nnc(C(C)C)n2c2ncccc12	100	20		63	63	61	35	13	100	65	33	9	Non-toxic			
CCOc1c(C(=O)N(CC)CC)c2nnc(C(C)C)n2c2ncccc12	22			10												
CCN(CC)C(=O)c1c(N2CCN(C)CC2)c2ccccc2n2cnnc12	55	58	28	0				0								
CCOC(=O)N1CCN(c2c(C(=O)N(CC)CC)c3nnc(C(C)C)n3c3ncccc23)CC1	100	75	53	0				83						29	96	
CCN(CC)C(=O)c1c(OCC(C)C)c2cccnc2n2c(C(C)C)nnc12	26			0												
CCN(CC)C(=O)c1c(N2CCN(C)CC2)c2cccnc2n2c(-c3ccccc3)nnc12	100	62	15	0				72								
CCN(CC)C(=O)c1c(NCC(C)C)c2cccnc2n2c(C(C)C)nnc12	100	33		70	66	61	50	15	100	74	27	18	Non-toxic			
CCc1nnc2c(C(=O)N(CC)CC)c(NCCC(C)C)c3cccnc3n12	98	75	15	41	41	43	29	95			0					
CCN(CC)C(=O)c1c(OC2CCN(C)CC2)c2cccnc2n2cnnc12	45	20		0				55								
CCN(CC)C(=O)c1c(NC(C)C)c2cccnc2n2c(C(C)C)nnc12	83	54	33	81	75	75	68	98			15			0	26	0

Source: ChEMBL document CHEMBL1140964, “1,8-Naphthyridines VII. New substituted 5-amino[1,2,4]triazolo[4,3-a][1,8]naphthyridine-6-carboxamides and their isosteric analogues, exhibiting notable anti-inflammatory and/or analgesic activities, but no acute gastrolesivity” (Eur J Med Chem, 2008)
